Drawing on ChEMBL document CHEMBL1139352, “Synthesis and evaluation of novel inhibitors of Pim-1 and Pim-2 protein kinases” (J Med Chem, 2009), this text covers Activity and inhibition for 1 compound.

Data set [1] concerns Mus musculus. The data set is described as follows: Toxicity in Swiss Webster mouse assessed as glucose level at 3 mg/kg, ip daily for 7 days measured after 7 days. Format: organism-based. Details: dose 3 mg/kg, route intraperitoneal. Particulars: in vivo, 168 h.
Data set [2] relates to Mus musculus. The data set is described as follows: Toxicity in Swiss-Webster mouse at 100 mg/kg, ip daily for 5 days. Type of data set: organism-based. The arrangement: dose 100 mg/kg, route intraperitoneal. The conditions noted are these: in vivo, 120 h.
Data set [3] concerns Mus musculus. The data set is described as follows: Toxicity in Swiss Webster mouse assessed as granulocyte count at 3 mg/kg, ip daily for 7 days measured after 7 days. Format: organism-based. The arrangement: dose 3 mg/kg, route intraperitoneal. Particulars: in vivo, 168 h.
The target in data set [4] is Tyrosine-protein kinase JAK2 (Homo sapiens) (UniProt O60674). Description: Inhibition of JAK2 at 5 uM.
Tyrosine-protein kinase JAK2 (Homo sapiens), sequence (O60674 whole entry): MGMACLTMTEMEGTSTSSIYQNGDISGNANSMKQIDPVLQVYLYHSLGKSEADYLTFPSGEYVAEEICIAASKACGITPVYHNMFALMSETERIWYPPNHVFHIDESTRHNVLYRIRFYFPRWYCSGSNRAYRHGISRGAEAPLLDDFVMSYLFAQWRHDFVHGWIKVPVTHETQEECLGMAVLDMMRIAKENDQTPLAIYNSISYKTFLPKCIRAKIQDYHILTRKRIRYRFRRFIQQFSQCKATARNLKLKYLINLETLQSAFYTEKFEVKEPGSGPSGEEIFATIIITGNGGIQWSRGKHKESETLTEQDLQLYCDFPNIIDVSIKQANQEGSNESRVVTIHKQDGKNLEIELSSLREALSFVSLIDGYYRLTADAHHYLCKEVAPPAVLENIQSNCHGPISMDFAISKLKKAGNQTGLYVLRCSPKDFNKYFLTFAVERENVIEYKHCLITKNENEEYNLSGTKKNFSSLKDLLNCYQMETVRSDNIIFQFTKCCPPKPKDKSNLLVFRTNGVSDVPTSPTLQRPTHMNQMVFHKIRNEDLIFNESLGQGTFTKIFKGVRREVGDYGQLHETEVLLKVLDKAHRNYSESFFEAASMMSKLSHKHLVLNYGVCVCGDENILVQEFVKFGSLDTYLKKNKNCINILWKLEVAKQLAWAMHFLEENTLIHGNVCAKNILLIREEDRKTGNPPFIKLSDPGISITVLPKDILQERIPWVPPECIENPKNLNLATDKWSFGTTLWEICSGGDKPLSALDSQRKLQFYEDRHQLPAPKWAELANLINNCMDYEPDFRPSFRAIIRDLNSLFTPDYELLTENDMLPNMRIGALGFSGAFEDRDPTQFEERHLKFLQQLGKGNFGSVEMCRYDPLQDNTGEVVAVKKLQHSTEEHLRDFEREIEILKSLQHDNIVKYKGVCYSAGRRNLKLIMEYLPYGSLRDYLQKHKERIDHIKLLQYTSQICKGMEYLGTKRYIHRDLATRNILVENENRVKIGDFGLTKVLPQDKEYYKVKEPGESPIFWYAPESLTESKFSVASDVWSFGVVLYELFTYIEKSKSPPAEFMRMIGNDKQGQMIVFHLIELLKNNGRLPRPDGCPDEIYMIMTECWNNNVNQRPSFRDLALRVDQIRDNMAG
In data set [5] the target is Serine/threonine-protein kinase MARK1 (Homo sapiens) (UniProt Q9P0L2). The data set is described as follows: Inhibition of MARK1 at 5 uM.
Serine/threonine-protein kinase MARK1 (Homo sapiens), sequence (Q9P0L2 whole entry, looked up): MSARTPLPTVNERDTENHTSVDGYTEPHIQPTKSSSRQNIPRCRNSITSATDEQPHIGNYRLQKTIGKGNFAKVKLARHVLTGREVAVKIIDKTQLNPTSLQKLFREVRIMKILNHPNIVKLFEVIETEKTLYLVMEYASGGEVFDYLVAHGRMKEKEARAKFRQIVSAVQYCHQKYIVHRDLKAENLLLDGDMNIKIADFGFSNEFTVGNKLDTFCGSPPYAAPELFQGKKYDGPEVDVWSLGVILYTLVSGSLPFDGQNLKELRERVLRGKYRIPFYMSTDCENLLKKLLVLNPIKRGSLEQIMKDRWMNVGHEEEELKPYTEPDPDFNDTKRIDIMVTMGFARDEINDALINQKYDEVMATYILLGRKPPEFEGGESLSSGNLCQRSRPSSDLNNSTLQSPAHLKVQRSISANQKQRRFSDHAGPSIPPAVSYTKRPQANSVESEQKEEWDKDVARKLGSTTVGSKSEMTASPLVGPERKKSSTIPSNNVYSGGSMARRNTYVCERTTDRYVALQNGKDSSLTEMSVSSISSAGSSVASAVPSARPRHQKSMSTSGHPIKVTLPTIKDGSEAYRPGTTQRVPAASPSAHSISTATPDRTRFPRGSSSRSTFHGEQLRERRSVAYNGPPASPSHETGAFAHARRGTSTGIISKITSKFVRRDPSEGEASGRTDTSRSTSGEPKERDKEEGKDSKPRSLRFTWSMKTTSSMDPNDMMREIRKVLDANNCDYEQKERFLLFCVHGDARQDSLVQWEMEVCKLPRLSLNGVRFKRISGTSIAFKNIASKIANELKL
Data set [6] has as its system Mus musculus. The data set is described as follows: Toxicity in Swiss Webster mouse assessed as Na+ level at 50 mg/kg, ip daily for 7 days measured after 7 days. Format: organism-based. The arrangement: dose 50 mg/kg, route intraperitoneal. The conditions noted are these: in vivo, 168 h.
Data set [7] relates to Mus musculus. The data set is described as follows: Toxicity in Swiss Webster mouse assessed as granulocyte count at 10 mg/kg, ip daily for 7 days measured after 7 days. Type of data set: organism-based. Details: dose 10 mg/kg, route intraperitoneal. Particulars: in vivo, 168 h.
Data set [8] addresses Mitogen-activated protein kinase 1 (Homo sapiens) (UniProt P28482). Description: Inhibition of Erk2 at 5 uM.
Data set [9] concerns Mus musculus. The data set is described as follows: Toxicity in Swiss Webster mouse assessed as white blood cell count at 3 mg/kg, ip daily for 7 days measured after 7 days. Type of data set: organism-based. Particulars: in vivo, 168 h. Details: dose 3 mg/kg, route intraperitoneal. In a few lines: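 Six-week-old female Swiss Webster mice (about 25 g) received intraperitoneal injections daily for 7 days. Doses were 3, 10 or 50 mg/kg, with a vehicle group (30% PEG-400, 5% Tween-80, 65% DMSO). Values are reported as ranges per group.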

For data set [10], the system named is Mus musculus. Description: Toxicity in Swiss Webster mouse assessed as albumin level at 3 mg/kg, ip daily for 7 days measured after 7 days. The conditions noted are these: in vivo, 168 h. The arrangement: dose 3 mg/kg, route intraperitoneal. Format: organism-based.
Data set [11] deals with Mus musculus. Description: Toxicity in Swiss Webster mouse assessed as monocyte count at 10 mg/kg, ip daily for 7 days measured after 7 days. Particulars: in vivo, 168 h. Format: organism-based. The arrangement: dose 10 mg/kg, route intraperitoneal.
The nature of data set [12]: Inhibition of CAMK2 at 5 uM.
The target of data set [13] is Serine/threonine-protein kinase 3 (Homo sapiens) (UniProt Q13188). The data set is described as follows: Inhibition of MST2 at 5 uM.
Serine/threonine-protein kinase 3 (Homo sapiens), sequence (Q13188 whole entry, canonical isoform): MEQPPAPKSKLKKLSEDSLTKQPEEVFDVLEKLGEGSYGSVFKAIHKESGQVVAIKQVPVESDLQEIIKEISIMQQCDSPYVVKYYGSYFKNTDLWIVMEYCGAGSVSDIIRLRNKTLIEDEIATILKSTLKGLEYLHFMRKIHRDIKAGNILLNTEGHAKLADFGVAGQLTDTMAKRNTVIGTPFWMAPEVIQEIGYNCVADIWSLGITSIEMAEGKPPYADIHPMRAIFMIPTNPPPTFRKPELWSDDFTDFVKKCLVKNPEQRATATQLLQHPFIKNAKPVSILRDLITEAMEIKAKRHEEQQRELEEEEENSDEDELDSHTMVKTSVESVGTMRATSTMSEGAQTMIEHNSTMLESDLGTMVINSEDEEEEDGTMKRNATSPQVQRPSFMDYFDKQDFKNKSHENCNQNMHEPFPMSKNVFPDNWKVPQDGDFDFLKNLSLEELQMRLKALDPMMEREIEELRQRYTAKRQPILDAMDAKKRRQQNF
Data set [14] concerns the target Casein kinase I isoform delta (Homo sapiens) (UniProt P48730). The data set is described as follows: Inhibition of CK1delta at 5 uM.

Mitogen-activated protein kinase 1 (Homo sapiens), sequence (P28482 whole entry): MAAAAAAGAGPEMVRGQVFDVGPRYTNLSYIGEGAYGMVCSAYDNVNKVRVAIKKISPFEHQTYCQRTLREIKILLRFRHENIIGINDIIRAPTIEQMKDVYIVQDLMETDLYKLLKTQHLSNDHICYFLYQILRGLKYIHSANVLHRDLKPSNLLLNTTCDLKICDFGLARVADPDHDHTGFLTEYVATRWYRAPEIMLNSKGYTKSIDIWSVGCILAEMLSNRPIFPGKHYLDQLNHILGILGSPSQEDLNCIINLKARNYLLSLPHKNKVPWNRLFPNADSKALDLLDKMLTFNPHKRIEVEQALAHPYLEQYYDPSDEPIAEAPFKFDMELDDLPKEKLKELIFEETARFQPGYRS
Casein kinase I isoform delta (Homo sapiens), sequence (P48730 whole entry, looked up, canonical isoform): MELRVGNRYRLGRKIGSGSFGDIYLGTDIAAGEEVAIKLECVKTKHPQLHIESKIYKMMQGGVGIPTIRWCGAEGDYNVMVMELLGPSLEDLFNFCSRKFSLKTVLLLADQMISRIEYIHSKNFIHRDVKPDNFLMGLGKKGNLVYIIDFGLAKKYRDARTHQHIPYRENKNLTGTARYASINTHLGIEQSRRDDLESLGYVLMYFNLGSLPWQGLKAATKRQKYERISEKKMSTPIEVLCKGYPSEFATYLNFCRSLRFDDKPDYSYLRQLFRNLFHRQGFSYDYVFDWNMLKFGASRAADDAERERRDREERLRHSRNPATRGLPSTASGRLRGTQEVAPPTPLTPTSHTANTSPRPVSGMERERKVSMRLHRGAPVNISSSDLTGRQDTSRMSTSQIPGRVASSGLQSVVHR

In the case of `CCCOc1ccc(/C=C2\SC(=O)NC2=O)cc1`, the Activity in data set [1] is 80 mg/dL; in [2], “Toxic”; in [3], 0.01 ×10⁹ /L; in data set [6], 145 mmol/L; in [7], 0.61 ×10⁹ /L; in [9], 3.73 ×10⁹ /L. The Activity in [10] stood at 3.3 g/dL; in data set [11], 0.08 ×10⁹ /L. The inhibition (commonly the drop in the measured response relative to a control, in per cent) in [4] was 18%; in data set [5], -6%; in data set [8] it was -1%; in [12], -1%; in data set [13] it was 1%; in data set [14], 7%.
